Here are results for 27 compounds from article PMC9071802 (RSC Advances, 2019).

The test has as its system P. aeruginosa MH602 lasB reporter strain (PlasB: gfp(ASV)). Briefly: Quorum sensing inhibition assay, GFP fluorescence of lasB reporter strain. As to conditions: ± standard deviation, NA: no activity; for inhibition at 62.5 µM / inhibition at 125 µM / inhibition at 250 µM: Pseudomonas aeruginosa; for inhibition at 62.5 µM: read-out: Percentage inhibition of GFP fluorescence, 62.5 μM; for inhibition at 125 µM: read-out: Percentage inhibition of GFP fluorescence, 125 μM; for inhibition at 250 µM: read-out: Percentage inhibition of GFP fluorescence, 250 μM; for Percentage inhibition of GFP fluorescence: 250 μM, 250 µM. In kind it is cell-based, Pseudomonas aeruginosa. A digest of the protocol: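 The reporter is a chromosomal lasB promoter–gfp(ASV) fusion responsive to 3-oxododecanoyl-HSL. Cultures were grown overnight in LB10, then diluted 1:100 in ABT with 0.25% tryptone and 0.13% yeast extract plus ampicillin 100 µg mL⁻¹ and gentamicin 20 µg mL⁻¹. Test compound in DMSO was tested at 62.5, 125 or 250 µM, with 1% DMSO controls. Cultures were incubated at 37 °C and shaken briefly before each read. Fluorescence (ex 485/em 535 nm) and OD600 were read every 30 min for 20 h, in triplicate per experiment.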

Turning to `CCCc1cn(CC(=O)Nc2nc3ccccc3[nH]2)nn1` [6a, N-(1H-Benzo[d]imidazol-2-yl)-2-(4-propyl-1H-1,2,3-triazol-1-yl)acetamide], the inhibition – broadly, the relative decrease from the control value, in per cent – at 62.5 µM is 25.1 ± 0.37%; the inhibition at 125 µM came out at 35.3 ± 20.4%; the inhibition at 250 µM came out at 50.5 ± 11.8%.

Consider `CCCCCc1cn(CC(=O)Nc2nc3ccccc3[nH]2)nn1` [6b, N-(1H-Benzo[d]imidazol-2-yl)-2-(4-pentyl-1H-1,2,3-triazol-1-yl)acetamide], for which the inhibition at 62.5 µM came to 27.4 ± 2.36%, the inhibition at 125 µM amounted to 38.8 ± 11.5% and the inhibition at 250 µM was 43.5 ± 6.23%.

In the case of `CCCCCCCc1cn(CC(=O)Nc2nc3ccccc3[nH]2)nn1` [6c, N-(1H-Benzo[d]imidazol-2-yl)-2-(4-heptyl-1H-1,2,3-triazol-1-yl)acetamide], the inhibition at 62.5 µM worked out at 25.7 ± 7.62%, the inhibition at 125 µM was 34.7 ± 11.6% and the inhibition at 250 µM turned out to be 42.8 ± 14.6%.

As to `CCCCCCCCCc1cn(CC(=O)Nc2nc3ccccc3[nH]2)nn1` [6d, N-(1H-Benzo[d]imidazol-2-yl)-2-(4-nonyl-1H-1,2,3-triazol-1-yl)acetamide], the inhibition at 62.5 µM worked out at 30.6 ± 7.62%, the inhibition at 125 µM was determined as 41.9 ± 4.5% and the inhibition at 250 µM came to 48.5 ± 12.7%.

Turning to `O=C(Cn1cc(Cn2cc(Cl)ccc2=O)nn1)Nc1nc2ccccc2[nH]1` [6f, N-(1H-Benzo[d]imidazol-2-yl)-2-(4-((5-chloro-2-oxopyridin-1(2H)-yl)methyl)-1H-1,2,3-triazol-1-yl)acetamide], the inhibition at 62.5 µM came out at 36.1 ± 10.7%, the inhibition at 125 µM came to 52.7 ± 11.9% and the inhibition at 250 µM turned out to be 58.8 ± 5.09%.

As for `O=C(Cn1cc(-c2ccccc2)nn1)Nc1nc2ccccc2[nH]1` [6g, N-(1H-Benzo[d]imidazol-2-yl)-2-(4-phenyl-1H-1,2,3-triazol-1-yl)acetamide], the inhibition at 62.5 µM worked out at 15.1 ± 5.83%, the inhibition at 125 µM worked out at 17.4 ± 22% and the inhibition at 250 µM stood at 46 ± 10.2%.

Regarding `O=C(Cn1cc(-c2ccc(F)cc2)nn1)Nc1nc2ccccc2[nH]1` [6h, N-(1H-Benzo[d]imidazol-2-yl)-2-(4-(4-fluorophenyl)-1H-1,2,3-triazol-1-yl)acetamide], the inhibition at 62.5 µM was found to be 49 ± 12.3%, the inhibition at 125 µM is 54.9 ± 2.42% and the inhibition at 250 µM stood at 56.1 ± 1.77%.

In the case of `O=C(Cn1cc(-c2ccc(Cl)cc2)nn1)Nc1nc2ccccc2[nH]1` [6i, N-(1H-Benzo[d]imidazol-2-yl)-2-(4-(4-chlorophenyl)-1H-1,2,3-triazol-1-yl)acetamide], the inhibition at 62.5 µM was found to be 52.9 ± 8.86%, the inhibition at 125 µM turned out to be 60.5 ± 6.16% and the inhibition at 250 µM was 65 ± 8.25%.

On to `O=C(Cn1cc(-c2ccc(Br)cc2)nn1)Nc1nc2ccccc2[nH]1` [6j, N-(1H-Benzo[d]imidazol-2-yl)-2-(4-(4-bromophenyl)-1H-1,2,3-triazol-1-yl)acetamide], for which the inhibition at 62.5 µM was 45.7 ± 5.44%, the inhibition at 125 µM was 46.2 ± 8.52% and the inhibition at 250 µM was found to be 50.7 ± 10.9%.

For the compound `Cc1ccc(-c2cn(CC(=O)Nc3nc4ccccc4[nH]3)nn2)cc1` [6k, N-(1H-Benzo[d]imidazol-2-yl)-2-(4-(p-tolyl)-1H-1,2,3-triazol-1-yl)acetamide], the inhibition at 62.5 µM was 36.8 ± 6.63%, the inhibition at 125 µM is 32.3 ± 22.2% and the inhibition at 250 µM was found to be 35.9 ± 13.8%.

As to `CC(C)(C)c1ccc(-c2cn(CC(=O)Nc3nc4ccccc4[nH]3)nn2)cc1` [6l, N-(1H-Benzo[d]imidazol-2-yl)-2-(4-(4-(tert-butyl)phenyl)-1H-1,2,3-triazol-1-yl)acetamide], the inhibition at 250 µM was found to be 35.2 ± 8.78%.

As to `O=C(Cn1cc(-c2ccc(O)cc2)nn1)Nc1nc2ccccc2[nH]1` [6m, N-(1H-Benzo[d]imidazol-2-yl)-2-(4-(4-hydroxyphenyl)-1H-1,2,3-triazol-1-yl)acetamide], the inhibition at 62.5 µM turned out to be 34.4 ± 4.97%, the inhibition at 125 µM was determined as 45.7 ± 6.21% and the inhibition at 250 µM came out at 58.4 ± 7.75%.

On to `COc1ccc(-c2cn(CC(=O)Nc3nc4ccccc4[nH]3)nn2)cc1` [6n, N-(1H-Benzo[d]imidazol-2-yl)-2-(4-(4-methoxyphenyl)-1H-1,2,3-triazol-1-yl)acetamide], for which the inhibition at 125 µM worked out at 5.16 ± 16.6% and the inhibition at 250 µM was found to be 20 ± 14%.

Regarding `O=C(Cn1cc(-c2ccc(C(F)(F)F)cc2)nn1)Nc1nc2ccccc2[nH]1` [6o, N-(1H-Benzo[d]imidazol-2-yl)-2-(4-(4-(trifluoromethyl)phenyl)-1H-1,2,3-triazol-1-yl)acetamide], the inhibition at 62.5 µM is 57.5 ± 7.73%, the inhibition at 125 µM is 59.9 ± 7.99% and the inhibition at 250 µM came out at 64.2 ± 7.3%.

Regarding `O=C(Cn1cc(-c2cccc([N+](=O)[O-])c2)nn1)Nc1nc2ccccc2[nH]1` [6q, N-(1H-Benzo[d]imidazol-2-yl)-2-(4-(3-nitrophenyl)-1H-1,2,3-triazol-1-yl)acetamide], the inhibition at 62.5 µM was 28.2 ± 10.2%, the inhibition at 125 µM stood at 36 ± 6.13% and the inhibition at 250 µM was found to be 39.4 ± 5.14%.

`CCCc1cn(CC(=O)Nc2nc3cc(C)c(C)cc3[nH]2)nn1` [7a, N-(5,6-Dimethyl-1H-benzo[d]imidazol-2-yl)-2-(4-propyl-1H-1,2,3-triazol-1-yl)acetamide]: the inhibition at 62.5 µM was 19.9 ± 3.8%, the inhibition at 125 µM is 22.1 ± 14.7% and the inhibition at 250 µM is 31.8 ± 11%.

Regarding `CCCCCc1cn(CC(=O)Nc2nc3cc(C)c(C)cc3[nH]2)nn1` [7b, N-(5,6-Dimethyl-1H-benzo[d]imidazol-2-yl)-2-(4-pentyl-1H-1,2,3-triazol-1-yl)acetamide], the inhibition at 62.5 µM amounted to 16.9 ± 5.74%, the inhibition at 125 µM amounted to 20.2 ± 11.5% and the inhibition at 250 µM was 26.6 ± 20.8%.

For the compound `CCCCCCCCCc1cn(CC(=O)Nc2nc3cc(C)c(C)cc3[nH]2)nn1` [7d, N-(5,6-Dimethyl-1H-benzo[d]imidazol-2-yl)-2-(4-nonyl-1H-1,2,3-triazol-1-yl)acetamide], the inhibition at 62.5 µM worked out at 37.1 ± 7.75%, the inhibition at 125 µM was 41.6 ± 5.08% and the inhibition at 250 µM is 44.6 ± 3.87%.

Take `Cc1cc2nc(NC(=O)Cn3cc(CSc4nc5ccccc5[nH]4)nn3)[nH]c2cc1C` [7e, 2-(4-(((1H-Benzo[d]imidazol-2-yl)thio)methyl)-1H-1,2,3-triazol-1-yl)-N-(5,6-dimethyl-1H-benzo[d]imidazol-2-yl)acetamide]: the inhibition at 62.5 µM amounted to 15.1 ± 9.82% and the inhibition at 250 µM came out at 16 ± 26.1%.

On to `Cc1cc2nc(NC(=O)Cn3cc(Cn4cc(Cl)ccc4=O)nn3)[nH]c2cc1C` [7f, 2-(4-((5-Chloro-2-oxopyridin-1(2H)-yl)methyl)-1H-1,2,3-triazol-1-yl)-N-(5,6-dimethyl-1H-benzo[d]imidazol-2-yl)acetamide], for which the inhibition at 62.5 µM is 26.1 ± 7.69%, the inhibition at 125 µM stood at 29 ± 13.6% and the inhibition at 250 µM came to 36.8 ± 7.9%.

For `Cc1cc2nc(NC(=O)Cn3cc(-c4ccccc4)nn3)[nH]c2cc1C` [7g, N-(5,6-Dimethyl-1H-benzo[d]imidazol-2-yl)-2-(4-phenyl-1H-1,2,3-triazol-1-yl)acetamide], the inhibition at 62.5 µM was 28.5 ± 8.41%, the inhibition at 125 µM was 29.9 ± 17.4% and the inhibition at 250 µM amounted to 47.6 ± 14.4%.

Consider `Cc1cc2nc(NC(=O)Cn3cc(-c4ccc(Br)cc4)nn3)[nH]c2cc1C` [7h, 2-(4-(4-Bromophenyl)-1H-1,2,3-triazol-1-yl)-N-(5,6-dimethyl-1H-benzo[d]imidazol-2-yl)acetamide], for which the inhibition at 62.5 µM stood at 31.2 ± 5.02%, the inhibition at 125 µM was found to be 44.7 ± 14.3% and the inhibition at 250 µM was 57.6 ± 7.43%.

For the compound `Cc1ccc(-c2cn(CC(=O)Nc3nc4cc(C)c(C)cc4[nH]3)nn2)cc1` [7i, N-(5,6-Dimethyl-1H-benzo[d]imidazol-2-yl)-2-(4-(p-tolyl)-1H-1,2,3-triazol-1-yl)acetamide], the inhibition at 125 µM is 14.9 ± 8.82% and the inhibition at 250 µM was found to be 50.7 ± 12.3%.

`Cc1cc2nc(NC(=O)Cn3cc(-c4ccc(O)cc4)nn3)[nH]c2cc1C` [7j, N-(5,6-Dimethyl-1H-benzo[d]imidazol-2-yl)-2-(4-(4-hydroxyphenyl)-1H-1,2,3-triazol-1-yl)acetamide]: the “Percentage inhibition of GFP fluorescence” value came out at 44.73 ± 13.15%, the inhibition at 62.5 µM was determined as 17.6 ± 6.21%, the inhibition at 125 µM worked out at 24.2 ± 14.5% and the inhibition at 250 µM was > 40%.

Take `COc1ccc(-c2cn(CC(=O)Nc3nc4cc(C)c(C)cc4[nH]3)nn2)cc1` [7k, N-(5,6-Dimethyl-1H-benzo[d]imidazol-2-yl)-2-(4-(4-methoxyphenyl)-1H-1,2,3-triazol-1-yl)acetamide]: the “Percentage inhibition of GFP fluorescence” value is 40.82 ± 23.41%, the inhibition at 62.5 µM was 20.4 ± 2.59%, the inhibition at 125 µM stood at 24.3 ± 23.3% and the inhibition at 250 µM is > 40%.

For the compound `Cc1cc2nc(NC(=O)Cn3cc(-c4ccc(C(F)(F)F)cc4)nn3)[nH]c2cc1C` [7l, N-(5,6-Dimethyl-1H-benzo[d]imidazol-2-yl)-2-(4-(4-(trifluoromethyl)phenyl)-1H-1,2,3-triazol-1-yl)acetamide], the inhibition at 62.5 µM came out at 36.1 ± 7.67%, the inhibition at 125 µM came out at 56.4 ± 5.85% and the inhibition at 250 µM was found to be 65.8 ± 1.91%.

For the compound `Cc1cc2nc(NC(=O)Cn3cc(-c4ccc([N+](=O)[O-])cc4)nn3)[nH]c2cc1C` [7m, N-(5,6-Dimethyl-1H-benzo[d]imidazol-2-yl)-2-(4-(4-nitrophenyl)-1H-1,2,3-triazol-1-yl)acetamide], the inhibition at 62.5 µM is 21 ± 10.3%, the inhibition at 125 µM worked out at 31.5 ± 16.2% and the inhibition at 250 µM stood at 53.9 ± 9.78%.
